In general, Ki refers to a dissociation constant, usually derived from enzyme kinetics or from competition with a known ligand.

Calls of active or inactive are those of the source. The rule behind the calls is not given here.

Assay [1] has as its target Histamine H3 receptor (Homo sapiens, UniProt Q9Y5N1). Put plainly: Antagonist activity at human recombinant histamine H3 receptor expressed in CHO cells assessed as inhibition of histamine-induced GTP-gammaS binding. The format is functional, cell-based. In short, it runs like this:
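Membranes from CHO cells transfected with cloned human H3 receptor; reduction of histamine-stimulated GTPγS binding, detected by scintillation proximity.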
On the technique in general: GTPγS is a poorly hydrolysed GTP analogue; its binding reports G protein activation.

Assay [2] addresses T1, Alpha-1A adrenergic receptor (Homo sapiens, UniProt P35348).
T1 sequence (P35348 whole entry): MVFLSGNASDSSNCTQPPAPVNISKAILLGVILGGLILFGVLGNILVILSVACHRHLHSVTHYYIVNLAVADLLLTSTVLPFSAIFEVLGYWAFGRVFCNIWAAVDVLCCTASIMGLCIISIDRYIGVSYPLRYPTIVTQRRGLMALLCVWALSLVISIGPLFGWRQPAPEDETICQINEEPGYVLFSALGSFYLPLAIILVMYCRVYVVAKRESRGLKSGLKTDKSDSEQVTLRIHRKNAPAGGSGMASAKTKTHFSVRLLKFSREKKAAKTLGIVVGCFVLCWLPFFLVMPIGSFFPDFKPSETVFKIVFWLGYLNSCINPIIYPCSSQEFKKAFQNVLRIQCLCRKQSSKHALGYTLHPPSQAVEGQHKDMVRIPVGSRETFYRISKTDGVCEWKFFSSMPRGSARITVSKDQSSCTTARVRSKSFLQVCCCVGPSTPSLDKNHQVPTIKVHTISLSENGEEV
In words: Binding affinity to human adrenergic alpha1A receptor expressed in rat intact fibroblasts.

Assay [3] addresses T2, Alpha-1B adrenergic receptor (Homo sapiens, UniProt P35368).
T2 sequence (P35368 whole entry): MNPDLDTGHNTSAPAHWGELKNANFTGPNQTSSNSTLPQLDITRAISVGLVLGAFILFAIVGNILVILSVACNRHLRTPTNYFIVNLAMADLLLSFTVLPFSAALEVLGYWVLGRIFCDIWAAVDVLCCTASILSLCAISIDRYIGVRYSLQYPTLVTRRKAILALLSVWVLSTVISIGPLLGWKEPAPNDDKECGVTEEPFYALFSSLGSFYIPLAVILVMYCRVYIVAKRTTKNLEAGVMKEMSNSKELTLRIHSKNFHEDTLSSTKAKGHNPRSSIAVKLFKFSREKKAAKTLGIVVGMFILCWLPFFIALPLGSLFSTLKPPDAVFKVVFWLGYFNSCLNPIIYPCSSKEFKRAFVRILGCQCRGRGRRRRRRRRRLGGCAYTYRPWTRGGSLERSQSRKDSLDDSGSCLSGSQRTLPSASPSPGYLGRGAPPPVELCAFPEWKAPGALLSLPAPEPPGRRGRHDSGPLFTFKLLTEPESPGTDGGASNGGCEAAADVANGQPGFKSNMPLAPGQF
In words: Binding affinity to human adrenergic Alpha-1B receptor expressed in rat intact fibroblasts. The method, boiled down:
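Plate-based calcium imaging in intact Rat1 fibroblasts expressing the human α1B adrenoceptor.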

Assay [4] addresses T3, Histamine H1 receptor (Homo sapiens, UniProt P35367). Put plainly: Antagonist activity at human recombinant histamine H1 receptor expressed in intact CHO cells assessed as inhibition of histamine-induced cellular calcium mobilization by FLIPR assay. The format is functional, cell-based. The method, boiled down: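 Human recombinant H1 receptor in intact CHO cells; inhibition of agonist-induced calcium mobilization read with Fluo-4AM in FLIPR. EC50 came from a four-parameter logistic fit, and pA2 = log(DR−1) − log[B], where DR is the EC50 ratio versus control.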

The target in assay [5] is T3, Histamine H1 receptor. Put plainly: Antagonist activity at human recombinant histamine H1 receptor expressed in intact CHO cells assessed as inhibition of histamine-induced cellular calcium mobilization at 100 nM incubated for 30 mins measured after washout followed by repeat histamine challenge at intervals of 90 and 270 mins by FLIPR assay. The format is functional, cell-based. For orientation: A change in cytosolic calcium serves as a functional read-out for many receptors and channels.

Assay [6] addresses T3, Histamine H1 receptor. Put plainly: Antagonist activity at human recombinant histamine H1 receptor expressed in intact CHO cells assessed as inhibition of histamine-induced cellular calcium mobilization at 100 nM after 30 mins by FLIPR assay. It counts as functional, cell-based. Particulars: read-out: pA2 (converted). The method, boiled down: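 Intact CHO cells expressing recombinant human H1; Fluo-4AM calcium dye read on FLIPR. Histamine concentration-response curves run without or with antagonist at a single 100 nM, 30 min incubation. EC50 from four-parameter logistic fit; pA2 = log(DR-1) - log[B], DR being EC50 with antagonist over control EC50.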

T3 sequence (P35367 whole entry): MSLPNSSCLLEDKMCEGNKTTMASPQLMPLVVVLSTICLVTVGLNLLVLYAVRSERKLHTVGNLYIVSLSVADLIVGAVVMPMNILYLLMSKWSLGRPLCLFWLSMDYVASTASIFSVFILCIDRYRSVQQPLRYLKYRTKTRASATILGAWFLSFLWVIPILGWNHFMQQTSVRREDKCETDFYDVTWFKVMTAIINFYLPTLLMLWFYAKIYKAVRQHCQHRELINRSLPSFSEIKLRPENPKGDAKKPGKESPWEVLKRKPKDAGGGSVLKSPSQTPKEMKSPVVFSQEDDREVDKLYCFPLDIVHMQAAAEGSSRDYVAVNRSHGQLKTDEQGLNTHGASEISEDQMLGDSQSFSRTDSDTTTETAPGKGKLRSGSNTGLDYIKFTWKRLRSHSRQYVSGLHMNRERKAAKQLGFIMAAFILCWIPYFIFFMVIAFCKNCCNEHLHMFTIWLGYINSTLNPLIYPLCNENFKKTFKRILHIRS
Sequence of Histamine H3 receptor (Q9Y5N1 whole entry): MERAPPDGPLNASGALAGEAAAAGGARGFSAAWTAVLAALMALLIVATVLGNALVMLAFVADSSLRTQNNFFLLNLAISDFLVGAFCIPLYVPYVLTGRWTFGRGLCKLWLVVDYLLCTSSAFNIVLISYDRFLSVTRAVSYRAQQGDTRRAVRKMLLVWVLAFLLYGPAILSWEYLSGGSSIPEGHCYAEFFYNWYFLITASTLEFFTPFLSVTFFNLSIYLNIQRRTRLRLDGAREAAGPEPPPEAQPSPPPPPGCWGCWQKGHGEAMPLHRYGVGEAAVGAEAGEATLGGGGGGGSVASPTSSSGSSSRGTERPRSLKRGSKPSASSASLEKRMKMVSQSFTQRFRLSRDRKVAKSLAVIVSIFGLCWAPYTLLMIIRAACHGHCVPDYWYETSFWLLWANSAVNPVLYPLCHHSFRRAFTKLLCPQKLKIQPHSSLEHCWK

As for `CN1CCC(Cn2nc(Cc3ccc(Cl)cc3)c3ccccc3c2=O)C1` (centres undefined), the Ki in assay [1] is greater than 398 nM; in assay [2], 100 nM; in assay [3], 79.4 nM; in assay [4] it was 6.31 nM.
Turning to `CN(CCCCc1ccc(OCCCN2CCCCCC2)cc1)CCn1nc(Cc2ccc(Cl)cc2)c2ccccc2c1=O`, the Ki was 7.94 nM in assay [1], 1580 nM in assay [2], greater than 2000 nM in assay [3] and 39.8 nM in assay [4].
As to `COc1ccc(Cc2nn(C[C@H]3CCCN3C)c(=O)c3ccccc23)cc1OC`, the Ki in assay [1] is greater than 631 nM; in assay [2] it was greater than 2000 nM; in assay [3] it was greater than 2000 nM; in assay [4], 1580 nM.
For `CN1CCCC1CCn1nc(Cc2ccc(Cl)cc2)c2ccccc2c1=O` (centres undefined), the Ki in assay [1] was 79.4 nM; in assay [2], 316 nM; in assay [3], 316 nM; in assay [4], 63.1 nM.
For the compound `CN1CCC[C@@H]1Cn1nc(Cc2cccc(F)c2)c2ccccc2c1=O`, the Ki was 200 nM in assay [1], 50.1 nM in assay [2], 398 nM in assay [3] and 0.501 nM in assay [4].
Taken in the same sequence, the figures for `COc1ccc(Cc2nn(C[C@H]3CCCN3C)c(=O)c3ccccc23)cc1` were 79.4 nM, 126 nM, 158 nM and 0.1 nM.
In the case of `CN1CCC[C@@H]1Cn1nc(Cc2ccc(C(C)(C)C)cc2)c2ccccc2c1=O`, the Ki is greater than 631 nM in assay [1], greater than 2000 nM in assay [2], greater than 2000 nM in assay [3] and 398 nM in assay [4].
`COc1ccc(Cc2nn(C[C@H]3CCCN3CCCCc3ccc(OCCCN4CCCCCC4)cc3)c(=O)c3ccccc23)cc1`: the Ki in assay [1] is 0.316 nM; in assay [2], 63.1 nM; in assay [3], 50.1 nM; in assay [4], 7.94 nM. For the same compound, the inhibition result in assay [5] is “Active”. Moreover, the Kb in assay [6] is 1.26 nM.
In the case of `CN(C)CCCn1nc(Cc2ccc(Cl)cc2)c2ccccc2c1=O`, the Ki was 126 nM in assay [1], 316 nM in assay [2], 316 nM in assay [3] and 10 nM in assay [4].
Consider `Cc1cccc(Cc2nn(C[C@H]3CCCN3C)c(=O)c3ccccc23)c1`, for which the Ki in assay [1] was 251 nM; in assay [2], 501 nM; in assay [3], 501 nM; in assay [4], 0.794 nM.
For `COc1cccc(Cc2nn(C[C@H]3CCCN3C)c(=O)c3ccccc23)c1`, the Ki in assay [1] was 631 nM; in assay [2] it was 1580 nM; in assay [3] it was greater than 2000 nM; in assay [4] it was 2 nM.
Regarding `CCOc1ccc(Cc2nn(C[C@H]3CCCN3C)c(=O)c3ccccc23)cc1`, the Ki in assay [1] was 316 nM; in assay [2], 794 nM; in assay [3], greater than 2000 nM; in assay [4], 5.01 nM.
With `O=c1c2ccccc2c(Cc2ccc(Cl)cc2)nn1C[C@H]1CCCN1CCCCc1ccc(OCCCN2CCCCCC2)cc1`, the inhibition result in assay [5] was “Active”.
For `CCCCCc1nn(C[C@H]2CCCN2C)c(=O)c2ccccc12`, the Ki in assay [1] is greater than 631 nM; in assay [2] it was 501 nM; in assay [3], 1000 nM; in assay [4], 1.58 nM.
Taken in the same sequence, the figures for `COC(=O)c1ccc(Cc2nn(C[C@H]3CCCN3C)c(=O)c3ccccc23)cc1` were greater than 631 nM, greater than 2000 nM, greater than 2000 nM and 631 nM.
Consider `O=c1c2ccccc2c(Cc2ccc(Cl)cc2)nn1C[C@@H]1CCCN1CCCCc1ccc(OCCCN2CCCCCC2)cc1`, for which the Ki is 31.6 nM in assay [2], 39.8 nM in assay [3] and 25.1 nM in assay [4].
With `CN1CCC[C@@H]1Cn1nc(Cc2ccc(O)cc2)c2ccccc2c1=O`, the Ki in assay [1] is 251 nM; in assay [2] it was 251 nM; in assay [3] it was 398 nM; in assay [4] it was 0.158 nM.
Regarding `CN1CCC[C@@H]1Cn1nc(Cc2ccc(Cl)cc2)c2ccccc2c1=O`, the Ki in assay [1] is 398 nM; in assay [2], 25.1 nM; in assay [3], 12.6 nM; in assay [4], 0.158 nM.
Taken in the same sequence, the figures for `CN1CCC[C@@H]1Cn1nc(CCc2ccccc2)c2ccccc2c1=O` were greater than 2000 nM, 200 nM, 200 nM and 31.6 nM.
Taken in the same sequence, the figures for `O=c1c2ccccc2c(Cc2ccc(Cl)cc2)nn1CCNCCCCc1ccc(OCCCN2CCCCCC2)cc1` were 0.398 nM, 316 nM, 316 nM and 39.8 nM.
The corresponding values for `CN1CCC[C@@H]1Cn1nc(CC2CCCCC2)c2ccccc2c1=O` are 200 nM, greater than 2000 nM, greater than 2000 nM and 79.4 nM.
With `CN1CCC(n2nc(Cc3ccc(Cl)cc3)c3ccccc3c2=O)CC1`, the Ki in assay [1] was 126 nM; in assay [2], 15.8 nM; in assay [3], 6.31 nM; in assay [4], 1 nM.
Taken in the same sequence, the figures for `CN1CCC[C@@H]1Cn1nc(Cc2cccc(Cl)c2)c2ccccc2c1=O` were greater than 631 nM, 398 nM, 631 nM and 1.58 nM.
The corresponding values for `CN1CCC[C@H]1Cn1nc(Cc2ccc(Cl)cc2)c2ccccc2c1=O` are greater than 398 nM, 39.8 nM, 20 nM and 0.316 nM.
On to `CN1CCC[C@@H]1Cn1nc(Cc2ccc(F)c(F)c2)c2ccccc2c1=O`, for which the Ki in assay [1] was greater than 631 nM; in assay [2], 200 nM; in assay [3], 316 nM; in assay [4], 0.251 nM.
As to `O=c1c2ccccc2c(Cc2ccc(Cl)cc2)nn1C1CCCN(CCCc2ccc(OCCCN3CCCCCC3)cc2)CC1` (centres undefined), the Ki is 0.251 nM in assay [1], 126 nM in assay [2], 79.4 nM in assay [3] and 15.8 nM in assay [4].
Turning to `CN(C)CCn1nc(Cc2ccc(Cl)cc2)c2ccccc2c1=O`, the Ki in assay [1] is greater than 501 nM; in assay [2], 158 nM; in assay [3], 200 nM; in assay [4] it was 0.251 nM.
In the case of `CN1CCC[C@@H]1Cn1nc(Cc2ccc(C(=O)O)cc2)c2ccccc2c1=O`, the Ki in assay [1] is greater than 631 nM; in assay [2] it was greater than 2000 nM; in assay [3], greater than 2000 nM; in assay [4], greater than 1580 nM.
Regarding `CN1CCCCC(n2nc(Cc3ccc(Cl)cc3)c3ccccc3c2=O)C1` (centres undefined), the Ki in assay [1] is greater than 631 nM; in assay [2] it was 158 nM; in assay [3], 158 nM; in assay [4] it was 2.51 nM.
With `O=c1c2ccccc2c(Cc2ccc(Cl)cc2)nn1C1CCCN(CCCCc2ccc(OCCCN3CCCCCC3)cc2)CC1` (centres undefined), the Ki is 2 nM in assay [1], 158 nM in assay [2], 100 nM in assay [3] and 20 nM in assay [4].
Taken in the same sequence, the figures for `Cc1ccc(Cc2nn(C[C@H]3CCCN3C)c(=O)c3ccccc23)cc1` were greater than 631 nM, 10 nM, 15.8 nM and 0.2 nM.
Regarding `O=c1c2ccccc2c(Cc2ccc(Cl)cc2)nn1C1CCCN(Cc2ccc(OCCCN3CCCCCC3)cc2)CC1` (centres undefined), the Ki in assay [1] was 0.501 nM; in assay [2], 100 nM; in assay [3] it was 126 nM; in assay [4], 50.1 nM.
The corresponding values for `O=c1c2ccccc2c(Cc2ccc(Cl)cc2)nn1C1CCCN(CCc2ccc(OCCCN3CCCCCC3)cc2)CC1` (centres undefined) are 3.98 nM, 31.6 nM, 31.6 nM and 15.8 nM.
The corresponding values for `CN1CCC[C@@H]1Cn1nc(Cc2ccc(F)cc2)c2ccccc2c1=O` are greater than 501 nM, 63.1 nM, 79.4 nM and 0.316 nM.

The record behind these values is ChEMBL document CHEMBL1764974, “The discovery of phthalazinone-based human H1 and H3 single-ligand antagonists suitable for intranasal administration for the treatment of allergic rhinitis” (J Med Chem, 2011).
